From BindingDB's records for doi:10.1021/acs.jmedchem.9b02004 (University of Illinois At Chicago, 2020)

Target: T1, Acid ceramidase (Homo sapiens, UniProt Q13510)
T1 sequence (Q13510 whole entry): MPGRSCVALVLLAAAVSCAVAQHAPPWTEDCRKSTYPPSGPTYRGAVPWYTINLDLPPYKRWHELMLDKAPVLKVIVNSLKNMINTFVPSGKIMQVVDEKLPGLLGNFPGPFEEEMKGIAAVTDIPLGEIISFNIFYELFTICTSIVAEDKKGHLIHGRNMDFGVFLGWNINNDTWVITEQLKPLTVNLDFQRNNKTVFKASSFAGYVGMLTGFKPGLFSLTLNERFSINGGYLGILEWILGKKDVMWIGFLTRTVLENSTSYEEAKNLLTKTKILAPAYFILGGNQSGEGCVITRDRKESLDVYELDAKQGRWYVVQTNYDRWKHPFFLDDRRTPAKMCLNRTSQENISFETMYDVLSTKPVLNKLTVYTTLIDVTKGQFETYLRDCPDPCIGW
Assay: Time-dependent inhibition of human acid ceramidase expressed in HEK293 cells using Rbm14-12 as substrate by fluorescence assay
Summary of the method: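 hAC-enriched lysates with fluorogenic substrate Rbm 14-12; vehicle 1% DMSO; time-dependent inhibition analysed for ki/KI and ki; two independent experiments, each in two technical replicates.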

- kinact: 0.0025 s⁻¹
Compound: CC(C)CNC(=O)n1c(=O)oc2cc(C3CCN(C)CC3)ccc21
